Screening results (PubChem BioAssay)
Dynein transport = dynein cargo transport inhibition | z-score, hits read low | 0.47% of 220,000 active | 3617.4 mouse cells, GR-EGFP nuclear translocation imaging; test concentration mostly 20 µM; stimulated with dexamethasone, 1 µM; stronger effect = lower value | AID 1381;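 active = plate z-score of nuclear minus cytoplasmic receptor signal below a set negative limit, without overly bright fluorescence or cell loss, cut at about -3.5 in these data, passing the limit was not always enough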;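 note: z-score of nuclear minus cytoplasmic ring GR-EGFP intensity difference per well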
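Buffer or medium: Induction medium lacking tetracycline, stripped serum | Also added: Dexamethasone agonist, 1.0 µM final, for 30 min | Timing: 48 h induction, 1 h compound, 30 min dex at 37 °C | Detection: Formaldehyde fixation, Hoechst nuclear stain, 10x automated fluorescence imaging | Measure: Nuclear versus cytoplasmic GR-EGFP signal, averaged per well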
L929 necroptosis = blocks zVAD induced death of L929 cells | L929 zVAD necroptosis rescue, ATP luminescence, 24 h; with zVAD 60 µM | 0.38% of 220,000 active | viability rescue, % at 10 µM;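 active = activation, scaled between plate controls, above about 75%, limit read from the data; inactive = activation under that limit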
TNF death inh = TNF-alpha cell death inhibition in Jurkat FADD-/- cells; Jurkat FADD-/- TNF necroptosis rescue, ATP luminescence, 24 h; 0 = TNF only, 100 = no-TNF cells; activation (protection from cell death), % at 10 µM; 0.068% of 220,000 active;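 active = activation, meaning protection from cell death, of at least 50% relative to plate controls; inactive = activation below 50%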;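 note: necroptosis triggered by 40 ng/mL TNF-alpha added together with compound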
B2AR ag = human beta-2 adrenergic receptor agonism by FAP | Am2.2-beta2AR cells, FAP receptor internalization, flow cytometry | P07550 | 0.43% of 340,000 active | AID 504454 | response, % (no concentration beside the values);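 active = response above a set limit, near 3 SD of response in nonfluorescent compounds, cut at about 42% in these data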
Target sequence (P07550 whole entry, looked up): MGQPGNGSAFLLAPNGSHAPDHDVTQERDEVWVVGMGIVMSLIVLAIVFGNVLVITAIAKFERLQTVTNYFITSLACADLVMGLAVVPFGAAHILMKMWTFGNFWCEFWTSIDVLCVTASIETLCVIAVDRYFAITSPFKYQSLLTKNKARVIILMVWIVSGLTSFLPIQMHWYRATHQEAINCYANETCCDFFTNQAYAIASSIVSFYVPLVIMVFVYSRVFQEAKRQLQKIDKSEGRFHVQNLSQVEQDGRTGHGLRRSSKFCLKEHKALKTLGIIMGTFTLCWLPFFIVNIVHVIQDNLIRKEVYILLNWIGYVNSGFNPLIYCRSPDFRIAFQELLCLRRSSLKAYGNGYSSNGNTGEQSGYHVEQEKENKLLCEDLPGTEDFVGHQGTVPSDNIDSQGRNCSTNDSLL
MDM2 E3 inh = Mdm2 E3 ligase (human) inhibition. cell-based MDM2 ubiquitination luciferase reporter, 2 h; 0 = plate control, 100 = twice control, blank-subtracted. Q00987. 0.11% of 210,000 active. signal enhancement, % at 5 µM. AID 1230;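 active = signal enhancement of 30% or more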;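 note: luminescence tracks abundance of the self-degrading MDM2-luciferase fusion protein; higher signal means inhibition of MDM2 E3 ligase activity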
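Test system: mammalian cells stably expressing self-ubiquitinating, self-degrading MDM2 E3–luciferase fusion; Amount: 2000 cells in each well; Medium: DMEM; Schedule: 4 h settle plus 2 h compound, 37 °C; Technique: SteadyLite luciferase luminescence after 15 min room-temperature reagent incubation; Benchmarks: plate control and blank wells.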
Large screens that a line does not name were inactive; ! = not active in a repeat. Rows were chosen to be rich in hits. Some 0.97% of all compounds tested hit in one or more screens of this group.

COc1ccc(NC(=O)Nc2cnccn2)cc1	none
CCn1c(SCC(=O)N/N=C/c2ccc(OC)c(OC)c2)nc2ccccc21	none
C#CCOCCOCCOCCNc1nc(N2CCN(C(=O)CCCCCCCCCCNC(=O)Cn3cc(C[C@@H](C)O)nn3)CC2)nc(N2CCN(C(=O)CCCCCCCCCCNC(=O)[C@H](CCCN=C(N)N)n3cc(C[C@@H](C)CC)nn3)CC2)n1	B2AR ag 57 (no result: Dynein transport, L929 necroptosis, TNF death inh, MDM2 E3 inh)
CC(C)c1ccc(NC2CCCN(C(=O)c3cc(C(C)C)[nH]n3)C2)cc1 (stereo unspecified)	none (no result: Dynein transport, L929 necroptosis, TNF death inh, MDM2 E3 inh)
CC1(C)CC[C@]2(C(=O)n3ccnc3)CC[C@]3(C)[C@H](C(=O)C=C4[C@@]5(C)C=C(C#N)C(=O)C(C)(C)[C@@H]5CC[C@]43C)[C@@H]2C1	B2AR ag 58.6 (no result: Dynein transport, L929 necroptosis, TNF death inh, MDM2 E3 inh)
COC(=O)C1=C(C)N(Cc2ccccc2)C(=NCc2ccc(OC)cc2)N[C@H]1c1cccc(F)c1	none (no result: Dynein transport, L929 necroptosis, TNF death inh, MDM2 E3 inh)
O=Cc1cccc(OCc2cccc3ccccc23)c1	B2AR ag 70.9 (no result: Dynein transport, L929 necroptosis, TNF death inh, MDM2 E3 inh)
O=c1oc(CCCO)cc2ccccc12	none (no result: Dynein transport, L929 necroptosis, TNF death inh, MDM2 E3 inh)
COc1ccccc1C1=NNC(=NCc2ccccc2)SC1	none
COc1ccc(CNC(=O)COc2cc(=O)n(C)c3ccccc23)cc1	none
Cc1cc(=O)n2[nH]c(N3C(=O)CCC3=O)nc2n1	MDM2 E3 inh 30
COc1ccc(/C=C/C(=O)c2cc(Br)ccc2O)cc1OC	none
CCn1c(SCC(=O)N=Nc2c(O)[nH]c3ccccc23)nc2ccccc21	none
CCOc1ccc2c(ccc(/C=C/c3cc(C)c4cccnc4c3O)[n+]2C)c1	B2AR ag 106 (no result: Dynein transport, L929 necroptosis, TNF death inh, MDM2 E3 inh)
CCN1CCN(C(=O)CCc2nc3ccccc3c(=O)[nH]2)CC1	MDM2 E3 inh 36.8
c1ccc(CN=C2NN=C(c3ccccc3)CS2)cc1	none
Fc1ccc(C2=NNC(=NCc3ccccc3)SC2)cc1F	TNF death inh 51
Cc1ccc(-n2nc(C)c(/C=N/NC(=O)c3cccnc3)c2Cl)cc1	none
OC(c1cc(-c2cccc(Cl)c2)nc2ccccc12)C1CCCCN1 (stereo unspecified)	none (no result: Dynein transport, L929 necroptosis, TNF death inh, MDM2 E3 inh)
Cc1cccc(/C=N/NC(=O)c2cc(-c3cccnc3)nc3c2c(C)nn3-c2ccccc2)c1	B2AR ag 103.4
Cc1cccc(C(=O)Nc2ccc(C(=O)/C=C/c3ccncc3)cc2)c1	B2AR ag 60 (no result: Dynein transport, L929 necroptosis, TNF death inh, MDM2 E3 inh)
O=[N+]([O-])c1cccc(-c2c(-c3ccccc3)ncc3ccc(F)cc23)c1	none (no result: Dynein transport, L929 necroptosis, TNF death inh, MDM2 E3 inh)
COc1cccc(OC)c1-c1nn2c(-c3cc(-c4ccccc4)n[nH]3)nnc2s1	B2AR ag 100
CC1=NNC(=O)/C1=C\c1cn(-c2ccccc2)nc1-c1ccc(F)cc1	B2AR ag 108
CCSc1nc2ccccc2n1C(=O)/C=C/c1ccc(OC)c(OC)c1	B2AR ag 42, MDM2 E3 inh 65
COc1cc(C2Nc3cccc4cccc(c34)N2)cc(OC)c1O	Dynein transport -3.7
C=C1CCC2C(C)(C)[C@H](O)CC[C@@]2(C)[C@@H]1COc1cc(=O)oc2ccccc12 (stereo partly specified)	none (no result: MDM2 E3 inh)
CCC1=NN(C(=O)Cc2ccc([N+](=O)[O-])cc2)C(O)(C(C)(C)C)C1 (stereo unspecified)	none
O=c1[nH]c(NNC(=S)NC2CCCCC2)nc2c1C1(CCCC1)Cc1ccccc1-2	B2AR ag 68.3 (no result: MDM2 E3 inh)
COc1ccc(C(=O)c2cnc3ccccc3c2-c2ccccc2)cc1	none
CCC1(CC)NC(=O)N(CC(=O)OC(C)C(=O)Nc2ccc(NC(C)=O)cc2)C1=O (stereo unspecified)	none (no result: Dynein transport, L929 necroptosis, TNF death inh, MDM2 E3 inh)
COc1ccccc1NC(=O)/C(N=Nc1ccc(C)c(S(=O)(=O)Nc2ccccc2Cl)c1)=C(\C)O	none (no result: Dynein transport, L929 necroptosis, TNF death inh, MDM2 E3 inh)
COc1ccc(C(=O)COC(=O)CCC(=O)c2cccs2)cc1	none
Cc1ccc(NC(=O)c2cc(N3C(=O)C=CC3=O)ccc2N2CCOCC2)cc1Cl	B2AR ag 76
COc1ccc(C(=O)C(CCCCC(CN(C)C)C(=O)c2ccc(OC)cc2)CN(C)C)cc1 (stereo unspecified)	none
CN=c1scc(-c2ccccc2F)n1/N=C/c1ccc(O)c(O)c1O	B2AR ag 101
O=C(/C=C/c1ccccc1)CCN1CCCCC1	B2AR ag 44 (no result: Dynein transport, L929 necroptosis, TNF death inh, MDM2 E3 inh)
Cc1nnc(NC(=O)C2COc3ccccc3O2)s1 (stereo unspecified)	none
COc1cc(/C=C(\C#N)c2ccccn2)ccc1OCC(=O)Nc1cccc(C(F)(F)F)c1	B2AR ag 76
C/C(N)=C(/C#N)C(=O)COc1ccc(Cl)cc1Cl	none
Cn1c(=O)cc(OCC(=O)NCc2cccs2)c2ccccc21	MDM2 E3 inh 35.3
COc1ccc(C[C@@H]2OC3(C=CC(=O)C=C3)O[C@H]2Cc2ccc(OC)cc2)cc1	B2AR ag 52 (no result: Dynein transport, L929 necroptosis, TNF death inh, MDM2 E3 inh)
CCc1nnc(NC(=O)CCc2ccccc2OC)s1	none (no result: Dynein transport, L929 necroptosis, TNF death inh, MDM2 E3 inh)
COc1cc(C2Nc3cccc4cccc(c34)N2)ccc1OC(C)=O	none
COc1ccc(NC2C=CS(=O)(=O)C2)c(OC)c1 (stereo unspecified)	none
CC1=NOC(=O)/C1=C/c1ccc(-c2ccc(Cl)cc2)o1	B2AR ag 65.2 (no result: MDM2 E3 inh)
O=C(O)CN1C(=O)/C(=C/c2ccsc2)SC1=S	none
Cc1cc(=O)oc2cc(OCC(=O)Nc3ccc(N4CCC(C)CC4)cc3)ccc12	B2AR ag 51 (no result: Dynein transport, L929 necroptosis, TNF death inh, MDM2 E3 inh)
O=C(CO/N=C/c1ccccc1O)N1CCc2ccccc21	B2AR ag 72
CCOC(=O)c1c2ccc(OCC(=O)N/N=C/c3ccccc3C(F)(F)F)cc2n2ccccc12	none (no result: B2AR ag)
N#Cc1c(N)nc2c(c1-c1cccc(O)c1)CCCCCC2	MDM2 E3 inh 147
COC(=O)c1ccc2c(c1)C(C)(C)C(/C=C/c1ccccc1O)=[N+]2C	B2AR ag 62
CCCN1C=CC(=C/C=C(\C#N)C(=O)OCC)C=C1	L929 necroptosis 88.9 (no result: B2AR ag)
O=[N+]([O-])c1ccc(N=Nc2c(Cl)cc(O)cc2Cl)cc1	B2AR ag 54.9
O=C1C=CC(=O)N1CCCCCCN1C(=O)C=CC1=O	Dynein transport -4 (no result: B2AR ag)
NC(=O)/C(=C/c1ccco1)NC(=O)/C=C/c1ccccc1	none
CN=c1scc(-c2ccccc2F)n1/N=C/c1ccc[nH]1	none
CC(C)(C)n1ncc2c(=O)n(CC(=O)N3CCN(c4ccccc4)CC3)cnc21	none
CC(=O)c1c(C)[nH]c(C(=O)COC(=O)Cc2ccccc2F)c1C	B2AR ag 59 (no result: Dynein transport, L929 necroptosis, TNF death inh, MDM2 E3 inh)
Cn1nc(C(C)(C)C)cc1NC(=O)Nc1ccc(F)cc1F	none
Oc1ccc(/C=N/Nc2ccnc3cc(Cl)ccc23)c(O)c1O	B2AR ag 106 (no result: Dynein transport, L929 necroptosis, TNF death inh, MDM2 E3 inh)
O=C(c1ccccc1)C(CCC(CN1CCOCC1)C(=O)c1ccccc1)CN1CCOCC1 (stereo unspecified)	Dynein transport -6.1
Nc1cc(C(=O)OCC(=O)NNC(=O)c2ccccc2)ccc1Cl	none (no result: Dynein transport, L929 necroptosis, TNF death inh, MDM2 E3 inh)
Cc1cccn2c(=O)c3cc(C(=O)NC4CCCCC4)c(=N)n(Cc4ccc(F)cc4)c3nc12	B2AR ag 78 (no result: Dynein transport, L929 necroptosis, TNF death inh, MDM2 E3 inh)
Cn1c(=O)c(C(=O)CCl)c(N)n(Cc2ccccc2)c1=O	none (no result: MDM2 E3 inh)
O=C1NN(c2ccccc2)C(=O)/C1=C\c1cccc(OC(=O)c2cccs2)c1	none
C=CCn1c(CCCOc2ccc(Cl)cc2Cl)nnc1SCC(=O)Nc1nccs1	none
O=C1Nc2ccccc2/C1=N\N=C\C1=C(N2CCOCC2)C(=C\c2ccccc2)/CC1	none
O=C(NC1=NCCS1)c1ccc(N2CCCC2=O)cc1	B2AR ag 48
